ChEMBL document CHEMBL1770075, “Thermal solvent-free synthesis of novel pyrazolyl chalcones and pyrazolines as potential antimicrobial agents” (2011)
Values after ≈ are worked out from the molar mass of the structure shown.

Legend:
Assay type in all cases: functional
[1] = test system: Streptococcus pyogenes; experiment: Antibacterial activity against clinical isolate of Streptococcus pyogenes after 24 hrs by disk diffusion method
[2] = test system: Staphylococcus aureus; experiment: Antibacterial activity against methicillin-resistant Staphylococcus aureus after 24 hrs by disk diffusion method
[3] = test system: Pseudomonas aeruginosa; experiment: Antibacterial activity against Pseudomonas aeruginosa ATCC 27853 after 24 hrs by disk diffusion method
[4] = test system: Klebsiella pneumoniae; experiment: Antibacterial activity against clinical isolate of Klebsiella pneumoniae after 24 hrs by disk diffusion method
[5] = test system: Escherichia coli; experiment: Antibacterial activity against Escherichia coli ATCC 25922 after 24 hrs by disk diffusion method
[6] = test system: Streptococcus pyogenes; experiment: Antibacterial activity against clinical isolate of Streptococcus pyogenes after 24 hrs by broth dilution method
[7] = test system: Staphylococcus aureus; experiment: Antibacterial activity against methicillin-resistant Staphylococcus aureus after 24 hrs by broth dilution method
[8] = test system: Pseudomonas aeruginosa; experiment: Antibacterial activity against Pseudomonas aeruginosa ATCC 27853 after 24 hrs by broth dilution method; conditions: ATCC 27853, 24 h
[9] = test system: Klebsiella pneumoniae; experiment: Antibacterial activity against clinical isolate of Klebsiella pneumoniae after 24 hrs by broth dilution method
[10] = test system: Escherichia coli; experiment: Antibacterial activity against Escherichia coli ATCC 25922 after 24 hrs by broth dilution method; conditions: ATCC 25922, 24 h
[11] = test system: Streptococcus pyogenes; experiment: Bactericidal activity against clinical isolate of Streptococcus pyogenes after 18 to 24 hrs by colony counting method
[12] = test system: Staphylococcus aureus; experiment: Bactericidal activity against methicillin-resistant Staphylococcus aureus after 18 to 24 hrs by colony counting method
Procedure, shortened: (§1)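 Colonies were counted after 18–24 h at 35 °C. MBC is the lowest concentration that kills 99.9% of the inoculum.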

[13] = test system: Pseudomonas aeruginosa; experiment: Bactericidal activity against Pseudomonas aeruginosa ATCC 27853 after 18 to 24 hrs by colony counting method; procedure, shortened: as §1
[14] = test system: Klebsiella pneumoniae; experiment: Bactericidal activity against clinical isolate of Klebsiella pneumoniae after 18 to 24 hrs by colony counting method
[15] = test system: Escherichia coli; experiment: Bactericidal activity against Escherichia coli ATCC 25922 after 18 to 24 hrs by colony counting method; procedure, shortened: as §1
[16] = test system: Candida albicans; experiment: Antifungal activity against Candida albicans after 48 hrs by agar diffusion method
[17] = test system: Aspergillus fumigatus; experiment: Antifungal activity against Aspergillus fumigatus after 48 hrs by agar diffusion method
[18] = test system: Trichophyton mentagrophytes; experiment: Antifungal activity against Trichophyton mentagrophytes after 48 hrs by agar diffusion method
[19] = test system: Talaromyces marneffei; experiment: Antifungal activity against Penicillium marneffei after 48 hrs by agar diffusion method
[20] = test system: Candida albicans; experiment: Antifungal activity against Candida albicans after 48 hrs
Procedure, shortened: (§2)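 Broth with two-fold serial dilutions of compound was inoculated with 1.6 × 10⁴–6 × 10⁴ c.f.u/ml and incubated at 35 °C. MIC is the lowest concentration that arrests growth. For MFC, 0.1 ml was spread on agar, colonies were counted after 48 h at 35 °C, and the endpoint was the lowest concentration killing 99.9%.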

[21] = test system: Aspergillus fumigatus; experiment: Antifungal activity against Aspergillus fumigatus after 48 hrs; procedure, shortened: as §2
[22] = test system: Trichophyton mentagrophytes; experiment: Antifungal activity against Trichophyton mentagrophytes after 48 hrs; procedure, shortened: as §2
[23] = test system: Talaromyces marneffei; experiment: Antifungal activity against Penicillium marneffei after 48 hrs; procedure, shortened: as §2

| Structure (SMILES) | diameter of the inhibition zone (DIZ) [1] [mm] | diameter of the inhibition zone (DIZ) [2] [mm] | diameter of the inhibition zone (DIZ) [3] [mm] | diameter of the inhibition zone (DIZ) [4] [mm] | diameter of the inhibition zone (DIZ) [5] [mm] | MIC [6] [µg/mL] | MIC [7] [µg/mL] | MIC [8] [µg/mL] | MIC [9] [µg/mL] | MIC [10] [µg/mL] | MBC [11] [µg/mL] | MBC [12] [µg/mL] | MBC [13] [µg/mL] | MBC [14] [µg/mL] | MBC [15] [µg/mL] | diameter of the inhibition zone (DIZ) [16] [mm] | diameter of the inhibition zone (DIZ) [17] [mm] | diameter of the inhibition zone (DIZ) [18] [mm] | diameter of the inhibition zone (DIZ) [19] [mm] | MFC [20] [µg/mL] | also measured |
| --- | --- | --- | --- | --- | --- | --- | --- | --- | --- | --- | --- | --- | --- | --- | --- | --- | --- | --- | --- | --- | --- |
| Cc1nn(-c2ccccc2)c(Cl)c1C1CC(C2C(=O)NC(=S)NC2=O)=NN1 (stereo not drawn) | 15.2 | 14.2 | 18.2 | 14.4 | 19.1 | 50 (≈ 124 µM) | 100 (≈ 248 µM) | 50 (≈ 124 µM) | 50 (≈ 124 µM) | 50 (≈ 124 µM) | 100 (≈ 248 µM) | > 100 | 100 (≈ 248 µM) | > 100 | 100 (≈ 248 µM) | 20.2 | 16.2 | 15.8 | 13.1 | 100 (≈ 248 µM) | MIC [20]: 50 µg/mL (≈ 124 µM); MFC [21]: 100 µg/mL (≈ 248 µM); MIC [21]: 25 µg/mL (≈ 62.1 µM); MFC [22]: 100 µg/mL (≈ 248 µM); MIC [22]: 25 µg/mL (≈ 62.1 µM); MFC [23]: > 100 µg/mL; MIC [23]: > 100 µg/mL |
| Cc1nn(-c2ccccc2)c(Cl)c1/C=C/C(=O)C1C(=O)NC(=O)NC1=O | 22.2 | 20.2 | 27.2 | 17.1 | 24.8 | 12.5 (≈ 33.5 µM) | 12.5 (≈ 33.5 µM) | 12.5 (≈ 33.5 µM) | 12.5 (≈ 33.5 µM) | 12.5 (≈ 33.5 µM) | 25 (≈ 67.1 µM) | 50 (≈ 134 µM) | 25 (≈ 67.1 µM) | 25 (≈ 67.1 µM) | 50 (≈ 134 µM) | 25.5 | 21.3 | 17.1 | 14.1 | 25 (≈ 67.1 µM) | MIC [20]: 12.5 µg/mL (≈ 33.5 µM); MFC [21]: 25 µg/mL (≈ 67.1 µM); MIC [21]: 12.5 µg/mL (≈ 33.5 µM); MFC [22]: 25 µg/mL (≈ 67.1 µM); MIC [22]: 12.5 µg/mL (≈ 33.5 µM); MFC [23]: 25 µg/mL (≈ 67.1 µM); MIC [23]: 12.5 µg/mL (≈ 33.5 µM) |
| Cc1nn(-c2ccccc2)c(Cl)c1/C=C/C(=O)C1C(=O)NC(=S)NC1=O | 18.4 | 17.1 | 22.1 | 15.4 | 20.7 | 25 (≈ 64.3 µM) | 25 (≈ 64.3 µM) | 25 (≈ 64.3 µM) | 25 (≈ 64.3 µM) | 50 (≈ 129 µM) | 100 (≈ 257 µM) | 50 (≈ 129 µM) | 100 (≈ 257 µM) | 50 (≈ 129 µM) | 100 (≈ 257 µM) | 20.4 | 17.9 | 17.1 | 14.1 | 50 (≈ 129 µM) | MIC [20]: 25 µg/mL (≈ 64.3 µM); MFC [21]: 50 µg/mL (≈ 129 µM); MIC [21]: 25 µg/mL (≈ 64.3 µM); MFC [22]: 50 µg/mL (≈ 129 µM); MIC [22]: 25 µg/mL (≈ 64.3 µM); MFC [23]: 100 µg/mL (≈ 257 µM); MIC [23]: 25 µg/mL (≈ 64.3 µM) |
| Cc1nn(-c2ccccc2)c(Cl)c1C1CC(C2C(=O)NC(=O)NC2=O)=NN1 (stereo not drawn) | 16.8 | 15.3 | 20.1 | 14.7 | 19.2 | 50 (≈ 129 µM) | 100 (≈ 259 µM) | 50 (≈ 129 µM) | 50 (≈ 129 µM) | 50 (≈ 129 µM) | 100 (≈ 259 µM) | > 100 | 100 (≈ 259 µM) | > 100 | > 100 | 20.4 | 16.8 | 16 | 13.1 | 100 (≈ 259 µM) | MIC [20]: 50 µg/mL (≈ 129 µM); MFC [21]: 100 µg/mL (≈ 259 µM); MIC [21]: 50 µg/mL (≈ 129 µM); MFC [22]: 100 µg/mL (≈ 259 µM); MIC [22]: 50 µg/mL (≈ 129 µM); MFC [23]: 100 µg/mL (≈ 259 µM); MIC [23]: 50 µg/mL (≈ 129 µM) |
